ChEMBL document CHEMBL1121653, “Potential pancreatic imaging agents. Tellurium-123m labeled DL-alpha-amino-gamma-(phenyltelluro)butyric acid” (J Med Chem, 1981)

What was measured:
Rattus norvegicus [1] = assay: Compound was evaluated for the distribution of radioactivity in female rat spleen at time interval 4 hours following intravenous administration of [123mTe]- Labeled-DL-cu-Amino-r-( phenyltel1uro) butyric Acid, expressed as mean dose per gram of tissue; assay type: ADME, organism-based; details: in vivo
How it was run: (§1)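 Female Fischer 344 rats, 10–12 weeks old (180–210 g), fed ad libitum, given the 123mTe-labeled amino acid through a lateral tail vein under ether anesthesia. The basic solution was neutralized to pH ~8 with 1 N HCl and filtered (0.22 μm) before injection. Rats were decapitated at 30 min, 60 min, 4 h or 24 h. Organs were rinsed in saline and weighed, and radioactivity was counted on a Ge(Li) analyzer. Values are %dose/g, mean ± SD of 3 rats.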

Rattus norvegicus [2] = assay: Compound was evaluated for the distribution of radioactivity in female rat kidneys at time interval 4 hours following intravenous administration of [123mTe]- Labeled-DL-cu-Amino-r-( phenyltel1uro) butyric Acid, expressed as mean dose per gram of tissu; assay type: ADME, organism-based, Kidney; details: in vivo; how it was run: as §1
Rattus norvegicus [3] = assay: Compound was evaluated for the distribution of radioactivity in female rat pancreas at time interval 30 minutes following intravenous administration of [123mTe]- Labeled-DL-cu-Amino-r-( phenyltel1uro) butyric Acid, expressed as mean dose per gram of t; assay type: ADME, organism-based; details: in vivo, 0.5 h; how it was run: as §1
Rattus norvegicus [4] = assay: Compound was evaluated for the distribution of radioactivity in female rat liver at time interval 24 hours following intravenous administration of [123mTe]- Labeled-DL-cu-Amino-r-( phenyltel1uro) butyric Acid, expressed as mean dose per gram of tissue; assay type: ADME, organism-based; details: in vivo; how it was run: as §1
Rattus norvegicus [5] = assay: Compound was evaluated for the distribution of radioactivity in female rat liver at time interval 30 minutes following intravenous administration of [123mTe]- Labeled-DL-cu-Amino-r-( phenyltel1uro) butyric Acid, expressed as mean dose per gram of tiss; assay type: ADME, organism-based; details: in vivo, 0.5 h; how it was run: as §1
Rattus norvegicus [6] = assay: Compound was evaluated for the distribution of radioactivity in female rat blood at time interval 30 minutes following intravenous administration of [123mTe]- Labeled-DL-cu-Amino-r-( phenyltel1uro) butyric Acid, expressed as mean dose per gram of tiss; assay type: ADME, organism-based; details: in vivo, 0.5 h; how it was run: as §1
Rattus norvegicus [7] = assay: Compound was evaluated for the distribution of radioactivity in female rat liver at time interval 4 hours following intravenous administration of [123mTe]- Labeled-DL-cu-Amino-r-( phenyltel1uro) butyric Acid, expressed as mean dose per gram of tissue; assay type: ADME, organism-based; details: in vivo; how it was run: as §1
Rattus norvegicus [8] = assay: Compound was evaluated for the distribution of radioactivity in female rat kidneys at time interval 24 hours following intravenous administration of [123mTe]- Labeled-DL-cu-Amino-r-( phenyltel1uro) butyric Acid, expressed as mean dose per gram of tiss; assay type: ADME, organism-based, Kidney; details: in vivo; how it was run: as §1
Rattus norvegicus [9] = assay: Compound was evaluated for the distribution of radioactivity in female rat blood at time interval 24 hours following intravenous administration of [123mTe]- Labeled-DL-cu-Amino-r-( phenyltel1uro) butyric Acid, expressed as mean dose per gram of tissue; assay type: ADME, organism-based; details: in vivo; how it was run: as §1
Rattus norvegicus [10] = assay: Compound was evaluated for the distribution of radioactivity in female rat spleen at time interval 30 minutes following intravenous administration of [123mTe]- Labeled-DL-cu-Amino-r-( phenyltel1uro) butyric Acid, expressed as mean dose per gram of tis; assay type: ADME, organism-based; details: in vivo, 0.5 h; how it was run: as §1
Rattus norvegicus [11] = assay: Compound was evaluated for the distribution of radioactivity in female rat pancreas at time interval 60 minutes following intravenous administration of [123mTe]- Labeled-DL-cu-Amino-r-( phenyltel1uro) butyric Acid, expressed as mean dose per gram of t; assay type: ADME, organism-based; details: in vivo, 1 h; how it was run: as §1
Rattus norvegicus [12] = assay: Compound was evaluated for the distribution of radioactivity in female rat blood at time interval 4 hours following intravenous administration of [123mTe]- Labeled-DL-cu-Amino-r-( phenyltel1uro) butyric Acid, expressed as mean dose per gram of tissue; assay type: ADME, organism-based; details: in vivo; how it was run: as §1
Rattus norvegicus [13] = assay: Compound was evaluated for the distribution of radioactivity in female rat kidneys at time interval 60 minutes following intravenous administration of [123mTe]- Labeled-DL-cu-Amino-r-( phenyltel1uro) butyric Acid, expressed as mean dose per gram of ti; assay type: ADME, organism-based, Kidney; details: in vivo, 1 h; how it was run: as §1
Rattus norvegicus [14] = assay: Compound was evaluated for the distribution of radioactivity in female rat pancreas at time interval 24 hours following intravenous administration of [123mTe]- Labeled-DL-cu-Amino-r-( phenyltel1uro) butyric Acid, expressed as mean dose per gram of tissue; assay type: ADME, organism-based; details: in vivo; how it was run: as §1
Rattus norvegicus [15] = assay: Compound was evaluated for the distribution of radioactivity in female rat kidneys at time interval 30 minutes following intravenous administration in kidneys of [123mTe]- Labeled-DL-cu-Amino-r-( phenyltel1uro) butyric Acid, expressed as mean dose per; assay type: ADME, organism-based, Kidney; details: in vivo, 0.5 h; how it was run: as §1
Rattus norvegicus [16] = assay: Compound was evaluated for the distribution of radioactivity in female rat spleen at time interval 60 minutes following intravenous administration of [123mTe]- Labeled-DL-cu-Amino-r-( phenyltel1uro) butyric Acid, expressed as mean dose per gram of tis; assay type: ADME, organism-based; details: in vivo, 1 h; how it was run: as §1
Rattus norvegicus [17] = assay: Compound was evaluated for the distribution of radioactivity in female rat liver at time interval 60 minutes following intravenous administration of [123mTe]- Labeled-DL-cu-Amino-r-( phenyltel1uro) butyric Acid, expressed as mean dose per gram of tiss; assay type: ADME, organism-based; details: in vivo, 1 h; how it was run: as §1
Rattus norvegicus [18] = assay: Compound was evaluated for the distribution of radioactivity in female rat blood at time interval 60 minutes following intravenous administration of [123mTe]- Labeled-DL-cu-Amino-r-( phenyltel1uro) butyric Acid, expressed as mean dose per gram of tiss; assay type: ADME, organism-based; details: in vivo, 1 h; how it was run: as §1
Rattus norvegicus [19] = assay: Compound was evaluated for the distribution of radioactivity in female rat pancreas at time interval 4 hours following intravenous administration of [123mTe]- Labeled-DL-cu-Amino-r-( phenyltel1uro) butyric Acid, expressed as mean dose per gram of tiss; assay type: ADME, organism-based; details: in vivo; how it was run: as §1
Rattus norvegicus [20] = assay: Compound was evaluated for the distribution of radioactivity in female rat spleene at time interval 24 hours following intravenous administration of [123mTe]- Labeled-DL-cu-Amino-r-( phenyltel1uro) butyric Acid, expressed as mean dose per gram of tiss; assay type: ADME, organism-based, Spleen; details: in vivo; how it was run: as §1

## NC(CC[Te]c1ccccc1)C(=O)O (stereo not given)
Rattus norvegicus [1]
  Dose: 0.234%
Rattus norvegicus [2]
  Dose: 2.169%
Rattus norvegicus [3]
  Dose: 0.206%
Rattus norvegicus [4]
  Dose: 2.139%
Rattus norvegicus [5]
  Dose: 0.32%
Rattus norvegicus [6]
  Dose: 0.208%
Rattus norvegicus [7]
  Dose: 1.046%
Rattus norvegicus [8]
  Dose: 1.489%
Rattus norvegicus [9]
  Dose: 0.485%
Rattus norvegicus [10]
  Dose: 0.129%
Rattus norvegicus [11]
  Dose: 0.654%
Rattus norvegicus [12]
  Dose: 0.451%
Rattus norvegicus [13]
  Dose: 2.628%
Rattus norvegicus [14]
  Dose: 0.334%
Rattus norvegicus [15]
  Dose: 1.019%
Rattus norvegicus [16]
  Dose: 0.238%
Rattus norvegicus [17]
  Dose: 0.534%
Rattus norvegicus [18]
  Dose: 0.497%
Rattus norvegicus [19]
  Dose: 0.434%
Rattus norvegicus [20]
  Dose: 0.28%
